In ChEMBL document CHEMBL4428089 (Bioorg Med Chem, 2016):
Active and inactive are the calls of the source. The rule behind the calls is not given here.

Tests used:
[1] = target: D(2) dopamine receptor (Rattus norvegicus, UniProt P61169); test: Displacement of [3H]spiperone from rat D2L dopamine receptor expressed in HEK293 cell membranes after 1 hr
[2] = target: D(3) dopamine receptor (Rattus norvegicus, UniProt P19020); test: Displacement of [3H]spiperone from rat D3 dopamine receptor expressed in HEK293 cell membranes after 1 hr
[3] = species on record: Rattus norvegicus; test: Selectivity ratio of Ki for rat D2L dopamine receptor expressed in HEK293 cells to Ki for rat D3 dopamine receptor expressed in HEK293 cells; assay type: cell-based
[4] = species on record: Homo sapiens; test: Selectivity ratio of EC50 for human D2 dopamine receptor expressed in CHO cells to EC50 for human D3 dopamine receptor expressed in CHO cells; assay type: cell-based
In short: (§1)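 [35S]GTPγS binding stimulated in CHO cells expressing human D2 or D3 receptors. […] The D2/D3 ratio is the ratio of the EC50 values. Values are means ± SEM of three to five experiments, each run in triplicate.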

[5] = target: T1, D(3) dopamine receptor (Homo sapiens, UniProt P35462); test: Agonist activity at human D3 dopamine receptor expressed in CHO cells by [35S]GTPgammaS binding assay relative to dopamine; assay type: functional, cell-based; in short: as §1
[6] = target: T2, D(2) dopamine receptor (Homo sapiens, UniProt P14416); test: Agonist activity at human D2 dopamine receptor expressed in CHO cells by [35S]GTPgammaS binding assay; assay type: functional, cell-based
In short: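 [35S]GTPγS binding stimulated in CHO cells expressing human D2 or D3 receptors. The D2/D3 ratio is the ratio of the EC50 values. Values are means ± SEM of three to five experiments, each run in triplicate.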

[7] = target: T2, D(2) dopamine receptor; test: Agonist activity at human D2 dopamine receptor expressed in CHO cells by [35S]GTPgammaS binding assay relative to dopamine; assay type: functional, cell-based; in short: as §1
[8] = target: T1, D(3) dopamine receptor; test: Agonist activity at human D3 dopamine receptor expressed in CHO cells by [35S]GTPgammaS binding assay; assay type: functional, cell-based
[9] = test system: PC-12; test: Neuroprotective activity against 6-OHDA induce toxicity in rat PC12 cells assessed as cell viability at 30 uM preincubated for 24 hrs followed by 6-OHDA addition for 24 hrs by MTT assay; assay type: functional; conditions: read-out: Activity
In short: (§2)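 PC12 cells were pretreated for 24 h across a concentration range (0.1-30 µM or 1-50 µM, depending on compound). A single dose of 75 µM 6-OHDA was then added for a further 24 h. Cell viability was measured by MTT assay.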

[10] = target: Alpha-synuclein (Homo sapiens) (UniProt P37840); test: Inhibition of recombinant alphaSN (unknown origin) fibrillation at 120 uM after 6 days by ThT fluorescence assay
In short: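 α-Synuclein was shaken for 6 days with or without the drug. Fibrillization was read by ThT fluorescence, normalized to α-synuclein shaken alone at day 6. Drugs were also tested alone in the ThT read-out. Values are means ± SEM of three independent experiments, compared by one-way ANOVA with Tukey post hoc test.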

[11] = test system: PC-12; test: Neuroprotective activity against 6-OHDA induce toxicity in rat PC12 cells assessed as cell viability preincubated for 24 hrs followed by 6-OHDA addition for 24 hrs by MTT assay; assay type: functional, cell-based; in short: as §2
[12] = test system: Rattus norvegicus; test: Reversal of reserpine-induced hypolocomotion in Sprague-Dawley rat assessed as locomotor stimulation at 10 umol/kg, ip administered 18 hrs post reserpine challenge measured over 6 hrs; assay type: functional, organism-based
In short: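 Rats received reserpine 5 mg/kg s.c. The drug was given at 10 µmol/kg i.p. 18 h after reserpine. Horizontal activity (beam interruptions) was recorded in 30-min intervals and compared with reserpine-only controls. n=3 rats per value, mean ± SEM, one-way ANOVA.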

[13] = target: Alpha-synuclein (Homo sapiens) (UniProt P37840); test: Induction of recombinant alphaSN (unknown origin) fibrillation at 120 uM after 6 days by ThT fluorescence assay
In short: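 Cell-free alpha-synuclein aggregation: SN shaken alone or co-incubated with each drug for 6 days. Fibrillization read by thioflavin T fluorescence and normalized to SN shaken alone for six days. Drugs were also run without SN to check for ThT interference. Means ± SEM of three independent experiments; one-way ANOVA with Tukey's post hoc test.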

Chain of D(3) dopamine receptor (Rattus norvegicus, UniProt P19020) (P19020 whole entry): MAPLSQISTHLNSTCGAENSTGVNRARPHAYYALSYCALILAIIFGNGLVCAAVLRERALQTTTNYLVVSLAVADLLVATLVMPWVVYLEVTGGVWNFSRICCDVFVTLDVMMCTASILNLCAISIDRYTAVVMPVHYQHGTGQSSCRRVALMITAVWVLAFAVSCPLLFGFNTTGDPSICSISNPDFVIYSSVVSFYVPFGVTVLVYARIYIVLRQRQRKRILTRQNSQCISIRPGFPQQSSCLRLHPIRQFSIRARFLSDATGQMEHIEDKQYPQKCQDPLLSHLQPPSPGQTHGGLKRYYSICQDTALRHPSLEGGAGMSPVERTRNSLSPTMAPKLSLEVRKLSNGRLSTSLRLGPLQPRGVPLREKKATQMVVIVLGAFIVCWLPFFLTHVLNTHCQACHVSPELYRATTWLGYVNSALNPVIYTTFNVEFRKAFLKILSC
T1 sequence (P35462 whole entry): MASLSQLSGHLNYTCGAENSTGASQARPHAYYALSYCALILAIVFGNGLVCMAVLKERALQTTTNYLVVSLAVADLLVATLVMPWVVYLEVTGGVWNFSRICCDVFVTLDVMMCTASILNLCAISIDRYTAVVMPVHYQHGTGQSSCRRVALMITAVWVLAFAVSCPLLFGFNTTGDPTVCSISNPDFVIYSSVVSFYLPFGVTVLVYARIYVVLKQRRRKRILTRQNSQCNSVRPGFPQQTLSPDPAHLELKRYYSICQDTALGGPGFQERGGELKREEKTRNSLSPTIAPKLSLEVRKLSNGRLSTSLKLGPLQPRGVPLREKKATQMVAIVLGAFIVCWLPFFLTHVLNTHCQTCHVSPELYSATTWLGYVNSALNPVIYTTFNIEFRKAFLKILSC
Chain of D(2) dopamine receptor (Rattus norvegicus, UniProt P61169) (P61169 whole entry): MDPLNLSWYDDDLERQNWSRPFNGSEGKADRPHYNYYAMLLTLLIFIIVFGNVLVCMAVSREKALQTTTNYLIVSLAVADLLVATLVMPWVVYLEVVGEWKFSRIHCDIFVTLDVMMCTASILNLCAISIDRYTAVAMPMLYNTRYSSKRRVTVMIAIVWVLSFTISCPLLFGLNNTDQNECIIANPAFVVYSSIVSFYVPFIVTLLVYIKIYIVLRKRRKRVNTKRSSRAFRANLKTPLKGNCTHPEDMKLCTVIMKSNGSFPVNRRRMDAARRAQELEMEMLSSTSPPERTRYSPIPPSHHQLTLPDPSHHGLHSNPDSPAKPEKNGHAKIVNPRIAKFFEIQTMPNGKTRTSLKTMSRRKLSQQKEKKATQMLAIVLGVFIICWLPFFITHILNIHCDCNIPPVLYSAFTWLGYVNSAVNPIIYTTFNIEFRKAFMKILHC
T2 sequence (P14416 whole entry): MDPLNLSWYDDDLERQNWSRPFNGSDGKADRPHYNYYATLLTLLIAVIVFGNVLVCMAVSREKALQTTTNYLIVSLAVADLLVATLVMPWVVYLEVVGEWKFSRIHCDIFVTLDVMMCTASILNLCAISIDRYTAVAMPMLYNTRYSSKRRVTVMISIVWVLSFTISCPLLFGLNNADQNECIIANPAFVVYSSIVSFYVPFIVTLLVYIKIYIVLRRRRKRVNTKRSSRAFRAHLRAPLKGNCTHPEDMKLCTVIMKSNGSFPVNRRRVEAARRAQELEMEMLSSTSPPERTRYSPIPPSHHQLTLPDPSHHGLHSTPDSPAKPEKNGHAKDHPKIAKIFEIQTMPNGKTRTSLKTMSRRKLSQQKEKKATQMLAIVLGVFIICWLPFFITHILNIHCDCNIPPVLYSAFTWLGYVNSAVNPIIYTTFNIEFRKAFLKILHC

| SMILES | Ki [2] | Ratio Ki [3] | Emax [5] | EC50 [6] | Emax [7] | EC50 [8] | other results |
| --- | --- | --- | --- | --- | --- | --- | --- |
| CCCN(CCC/C=C/c1ccc(O)c(OC)c1)C1CCc2nc(N)sc2C1 (racemic) | 4.24 nM | 35 |  |  |  |  | Ki [1]: 150 nM |
| CCCN(CCCCCc1ccc(O)c(OC)c1)[C@H]1CCc2nc(N)sc2C1 |  | 43 | 94.4% | 2.09 nM | 96.2% | 0.78 nM | Ratio EC50 [4]: 2.68 |
| CCCN(CCCCCc1ccc(O)c(O)c1)[C@H]1CCc2c(O)cccc2C1 | 0.493 nM | 9 | 90.9% | 0.27 nM | 88.8% | 0.33 nM | viability at 30 µM [9]: 18 to 25%; Ki [1]: 4.67 nM; Ratio EC50 [4]: 0.82; inhibition [10]: Active; Activity [11]: Dose-dependent effect |
| CCCN(CCCCCc1ccc(O)c(O)c1)C1CCc2nc(N)sc2C1 (racemic) |  | 45 |  |  |  |  |  |
| CCCN(CCC/C=C\c1ccc(O)c(OC)c1)C1CCc2nc(N)sc2C1 (racemic) |  | 10 |  |  |  |  |  |
| CCCN(C/C=C/c1ccc(O)c(OC)c1)C1CCc2nc(N)sc2C1 (configuration not stated) |  | 119 |  |  |  |  |  |
| CCCN(CCCCCCc1ccc(O)c(OC)c1)C1CCc2nc(N)sc2C1 (racemic) | 0.675 nM | 87 |  |  |  |  | Ki [1]: 58.5 nM |
| CCCN(CCCCCc1ccc(O)c(O)c1)[C@H]1CCc2nc(N)sc2C1 |  | 46 | 83.4% | 22.9 nM | 97.4% | 2.62 nM | viability at 30 µM [9]: 18 to 25%; Activity [12]: Active; Ratio EC50 [4]: 8.74; inhibition [10]: Active; Activity [11]: Dose-dependent effect |
| CCCN(CCC)C1CCc2c(O)cccc2C1 (configuration not stated) |  |  |  |  |  |  | Activity [13]: Active |
| CCCN(CCCCCc1ccc(O)c(OC)c1)C1CCc2nc(N)sc2C1 (racemic) | 3.62 nM | 48 |  |  |  |  |  |
| CCCN(CCC)CCc1cccc2c1CC(=O)N2 |  |  |  |  |  |  | Activity [12]: Active |
| CCCN(CCC/C=C/c1ccc(O)c(OC)c1)[C@H]1CCc2nc(N)sc2C1 | 22.3 nM | 6 | 87.5% | 37.7 nM | 84.3% | 20.4 nM | viability at 30 µM [9]: 18 to 25%; Ki [1]: 123 nM; Ratio EC50 [4]: 1.85; Activity [11]: Dose-dependent effect |
| CCCN[C@H]1CCc2nc(N)sc2C1 |  |  |  |  |  |  | Activity [13]: Active |
| CCCN(CCCc1ccc(O)c(OC)c1)C1CCc2nc(N)sc2C1 (racemic) |  | 153 |  |  |  |  |  |
| CCCN(CCCCCc1cc(O)ccc1O)[C@H]1CCc2nc(N)sc2C1 | 0.78 nM |  | 90.9% | 9.3 nM | 88% | 1.22 nM |  |
